Measured values: ChEMBL document CHEMBL4145619, “Computer-Assisted Discovery of Retinoid X Receptor Modulating Natural Products and Isofunctional Mimetics” (J Med Chem, 2018)
Calls of active or inactive are those of the source. No cut-off for these calls is given here.

Assays:
Format in all cases: cell-based
[1] = molecular target: T1, Nuclear receptor subfamily 1 group I member 3 (Homo sapiens, UniProt Q14994); experiment: Transactivation of human Gal4-fused CAR LBD expressed in HEK293T cells at 30 uM after 12 to 14 hrs by dual-glo luciferase assay
T1 sequence (Q14994 whole entry): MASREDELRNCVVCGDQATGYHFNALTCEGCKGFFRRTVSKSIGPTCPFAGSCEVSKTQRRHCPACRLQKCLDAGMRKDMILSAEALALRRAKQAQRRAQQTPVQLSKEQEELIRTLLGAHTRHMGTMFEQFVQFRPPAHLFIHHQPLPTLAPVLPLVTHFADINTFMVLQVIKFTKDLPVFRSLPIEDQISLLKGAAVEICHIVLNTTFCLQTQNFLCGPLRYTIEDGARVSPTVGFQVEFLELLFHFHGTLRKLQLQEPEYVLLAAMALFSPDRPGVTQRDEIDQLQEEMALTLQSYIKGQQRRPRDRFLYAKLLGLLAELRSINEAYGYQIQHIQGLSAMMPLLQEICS
Procedure, shortened: (§1)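 Single-concentration selectivity profiling in Gal4-hybrid reporter gene assays in HEK293T cells. Each nuclear receptor construct (RAR, PPAR, LXR, FXR, CAR, VDR, PXR, RXR) was tested at 30 μM.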

[2] = molecular target: T2, Vitamin D3 receptor (Homo sapiens) (UniProt P11473); experiment: Transactivation of human Gal4-fused VDR LBD expressed in HEK293T cells at 30 uM after 12 to 14 hrs by dual-glo luciferase assay; procedure, shortened: as §1
T2 sequence (whole entry): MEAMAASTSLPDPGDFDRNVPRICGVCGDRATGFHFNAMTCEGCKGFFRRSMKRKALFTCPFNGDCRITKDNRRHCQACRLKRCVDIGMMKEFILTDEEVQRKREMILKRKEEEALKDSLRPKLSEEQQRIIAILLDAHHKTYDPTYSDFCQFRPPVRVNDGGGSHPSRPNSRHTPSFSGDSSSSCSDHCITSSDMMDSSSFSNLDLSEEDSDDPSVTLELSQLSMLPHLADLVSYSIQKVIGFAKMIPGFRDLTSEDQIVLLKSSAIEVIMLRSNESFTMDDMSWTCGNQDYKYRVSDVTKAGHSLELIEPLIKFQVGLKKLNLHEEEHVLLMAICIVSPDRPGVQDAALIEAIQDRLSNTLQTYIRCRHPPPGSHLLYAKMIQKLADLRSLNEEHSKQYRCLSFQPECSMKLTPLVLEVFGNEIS

[3] = molecular target: T3, Nuclear receptor subfamily 1 group I member 2 (Homo sapiens, UniProt O75469); experiment: Transactivation of human Gal4-fused PXR LBD expressed in HEK293T cells at 30 uM after 12 to 14 hrs by dual-glo luciferase assay; procedure, shortened: as §1
T3 sequence (O75469 whole entry): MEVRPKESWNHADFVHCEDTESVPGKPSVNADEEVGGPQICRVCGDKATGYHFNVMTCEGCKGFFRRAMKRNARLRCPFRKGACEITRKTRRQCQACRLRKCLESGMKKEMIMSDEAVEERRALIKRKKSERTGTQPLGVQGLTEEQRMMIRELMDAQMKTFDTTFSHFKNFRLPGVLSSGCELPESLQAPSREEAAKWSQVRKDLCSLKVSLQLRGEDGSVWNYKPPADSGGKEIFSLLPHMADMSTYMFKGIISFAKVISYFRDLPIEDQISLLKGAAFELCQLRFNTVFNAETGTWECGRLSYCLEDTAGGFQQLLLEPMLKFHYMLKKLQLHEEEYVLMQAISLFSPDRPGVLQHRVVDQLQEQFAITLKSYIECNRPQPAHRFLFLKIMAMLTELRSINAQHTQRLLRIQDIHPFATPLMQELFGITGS

[4] = molecular target: T4, Retinoic acid receptor gamma (Homo sapiens) (UniProt P13631); experiment: Transactivation of human Gal4-fused RARgamma LBD expressed in HEK293T cells at 30 uM after 12 to 14 hrs by dual-glo luciferase assay; procedure, shortened: as §1
T4 sequence (whole entry): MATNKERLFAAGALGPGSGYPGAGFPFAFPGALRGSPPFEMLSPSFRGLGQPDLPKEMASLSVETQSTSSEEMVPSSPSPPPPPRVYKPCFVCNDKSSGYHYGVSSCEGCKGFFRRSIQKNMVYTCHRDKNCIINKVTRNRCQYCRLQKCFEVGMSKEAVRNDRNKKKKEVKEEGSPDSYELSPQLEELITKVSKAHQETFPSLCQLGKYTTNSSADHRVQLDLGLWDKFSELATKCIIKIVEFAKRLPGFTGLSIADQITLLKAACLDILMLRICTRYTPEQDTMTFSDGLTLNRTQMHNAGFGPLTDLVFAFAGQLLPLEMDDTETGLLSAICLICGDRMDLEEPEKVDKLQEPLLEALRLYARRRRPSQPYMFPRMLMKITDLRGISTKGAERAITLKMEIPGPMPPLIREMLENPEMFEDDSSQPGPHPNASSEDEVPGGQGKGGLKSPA

[5] = molecular target: T5, Retinoic acid receptor RXR-alpha (Homo sapiens) (UniProt P19793); experiment: Transactivation of human Gal4-fused RXRalpha LBD expressed in HEK293T cells after 12 to 14 hrs by dual-glo luciferase assay relative to bexarotene
T5 sequence (whole entry): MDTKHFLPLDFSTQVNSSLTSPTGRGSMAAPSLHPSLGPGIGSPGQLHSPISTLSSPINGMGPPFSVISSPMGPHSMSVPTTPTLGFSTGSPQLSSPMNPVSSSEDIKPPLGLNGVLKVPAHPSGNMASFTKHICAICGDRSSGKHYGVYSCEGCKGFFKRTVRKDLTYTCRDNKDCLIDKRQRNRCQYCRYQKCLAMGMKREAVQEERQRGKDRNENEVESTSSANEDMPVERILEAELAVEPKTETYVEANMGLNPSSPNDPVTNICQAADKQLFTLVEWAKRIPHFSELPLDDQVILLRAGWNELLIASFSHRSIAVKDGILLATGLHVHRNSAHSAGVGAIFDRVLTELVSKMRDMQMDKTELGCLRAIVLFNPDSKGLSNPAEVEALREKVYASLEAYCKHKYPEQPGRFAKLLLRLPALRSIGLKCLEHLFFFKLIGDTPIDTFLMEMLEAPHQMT

Activity [1]: Not Active | Activity [2]: inactive | Activity [3]: Not Active | Activity [4]: inactive | fold change (FC) [5]: 9
SMILES: CC1=C2[C@H](/C=C(\C)C(=O)O)CC[C@@H](C)[C@H]2CC1 [VALERENIC ACID]
